# Test results: ChEMBL document CHEMBL1759918, “2-Substituted 5,6-dimethyl-3-phenylsulfonyl-pyrazolo[1,5-a]pyrimidines: new series of highly potent and specific serotonin 5-HT6 receptor antagonists” (Eur J Med Chem, 2011)
# How the values were obtained:
# [1] = target: T1, 5-hydroxytryptamine receptor 6 (Homo sapiens, UniProt P50406); test: Antagonist activity at human recombinant 5HT6 receptor expressed in HEK293 cells assessed as inhibition of serotonin-induced cAMP production after 2 hrs; assay type: functional, cell-based
# Method in brief: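 Tetracycline-induced (1 ug/mL, day before) T-Rex HEK cells expressing 5-HT6R, EDTA-harvested, in HBSS/5 mM HEPES pH 7.4/0.05% BSA with IBMX; ~4000 cells/well. Compound premixed with serotonin (final 10 nM, 0.32% DMSO), 2 h; cAMP by LANCE kit. Duplicates; 4-parameter IC50; Ki = IC50/(1+[Ag]/EC50), serotonin EC50 measured on same plates.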
# [2] = target: T1, 5-hydroxytryptamine receptor 6; test: Displacement of [3H]lysergic acid diethylamide from human recombinant 5HT6 receptor
# T1 sequence (P50406 whole entry): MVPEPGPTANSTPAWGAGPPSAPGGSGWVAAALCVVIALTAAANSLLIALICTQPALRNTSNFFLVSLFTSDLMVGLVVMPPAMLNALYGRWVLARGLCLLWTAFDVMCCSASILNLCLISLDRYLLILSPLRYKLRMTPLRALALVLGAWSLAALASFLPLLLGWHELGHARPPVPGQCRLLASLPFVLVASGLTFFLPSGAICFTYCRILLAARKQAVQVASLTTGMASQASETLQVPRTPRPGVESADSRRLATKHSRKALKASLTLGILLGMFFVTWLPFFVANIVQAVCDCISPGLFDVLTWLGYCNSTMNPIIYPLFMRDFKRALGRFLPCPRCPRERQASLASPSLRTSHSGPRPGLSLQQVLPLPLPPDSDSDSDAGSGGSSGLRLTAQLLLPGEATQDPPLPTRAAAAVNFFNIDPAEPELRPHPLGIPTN
SMILES,Ki [1] [nM],Ki [2] [nM]
Cc1cc(C)n2nc(C)c(S(=O)(=O)c3ccccc3)c2n1,88.8,
Cc1cc(C)n2nc(NCCCN(C)C)c(S(=O)(=O)c3ccccc3)c2n1,764,
Cc1cc(C)n2nc(NCCN(C)C)c(S(=O)(=O)c3ccccc3)c2n1,2600,
Cc1cc(C)n2nc(N3CCNCC3)c(S(=O)(=O)c3ccccc3)c2n1,1380,

# More lines, in order of falling Ki [1], values ahead:
Ki [1] [nM],Ki [2] [nM],SMILES
283,22.2,Cc1cc(C)n2nc(OCCO)c(S(=O)(=O)c3ccccc3)c2n1
14.5,,Cc1cc(C)n2nc(N(C)C)c(S(=O)(=O)c3ccccc3)c2n1
1.91,,CCSc1nn2c(C)cc(C)nc2c1S(=O)(=O)c1ccccc1
